Compounds with a hit are over-represented: about 3.7% of the library has one in this group of screens.
KCNK9 inh: human KCNK9 channel inhibition. B-score at 10 µM. actives 1.2% (n = 310,000). HEK293 KCNK9, FluxOR thallium flux fluorescence; active compounds read low;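 active = ratio B-score over 3 SD below the library mean, with starting fluorescence within 5 SD of its mean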;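 also: negative B-score means less thallium flux so channel inhibition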
KCNK3 block: human KCNK3 channel inhibition, primary screen; O14649; CHO-KCNK3 thallium flux, FluxOR fluorescence; active compounds read low; B-score at 10 µM; actives 0.84% (n = 340,000); AID 602410;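 active = B-score under library mean minus 4 SD, starting fluorescence ratio at most library mean plus 5 SD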;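 also: more negative B-score means stronger inhibition of thallium flux through KCNK3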
Target sequence (O14649 whole entry, looked up): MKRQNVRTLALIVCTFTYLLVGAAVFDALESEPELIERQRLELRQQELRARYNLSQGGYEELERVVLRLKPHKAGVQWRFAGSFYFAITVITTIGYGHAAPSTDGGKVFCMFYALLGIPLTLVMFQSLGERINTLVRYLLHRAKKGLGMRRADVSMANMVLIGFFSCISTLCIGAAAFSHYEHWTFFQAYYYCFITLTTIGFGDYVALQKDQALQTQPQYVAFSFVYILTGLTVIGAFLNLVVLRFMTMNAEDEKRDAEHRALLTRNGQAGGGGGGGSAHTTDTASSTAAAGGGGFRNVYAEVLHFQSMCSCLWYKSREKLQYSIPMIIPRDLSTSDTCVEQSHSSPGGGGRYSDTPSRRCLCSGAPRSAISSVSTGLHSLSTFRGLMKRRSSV
KCNQ1 block: blocks the human KCNQ1 potassium channel; P51787; CHO-K1 KCNQ1, FluxOR thallium flux fluorescence; active compounds read high; B-score at 10 µM; actives 1.3% (n = 310,000); AID 2642;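 active = compounds whose thallium flux B-score, printed positive for inhibition, exceeds three library SD while starting fluorescence stays within three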;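 also: channel opened by potassium depolarization with thallium stimulus after 20 min compound exposure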
Kir21 block: Kir2.1 (mouse) channel inhibition; P35561; HEK293-Kir2.1, FluxOR thallium flux fluorescence; active compounds read low; B-score at 10 µM; actives 0.85% (n = 310,000);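 active = fluorescence ratio B-score at or below minus 3 SD of library scores, with starting-brightness B-score within 2 SD, cut at about -4.2 in these data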;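 also: channel flux triggered by added potassium and thallium sulfate stimulus; B-score of peak minus minimum fluorescence over baseline after thallium stimulus; more negative B-score means stronger Kir2.1 block with less thallium influx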
KCNQ1 pot: potentiates or activates the human KCNQ1 potassium channel; P51787; CHO-K1 KCNQ1, thallium flux FluxOR fluorescence; active compounds read high; B-score at 10 µM; actives 0.35% (n = 310,000);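 active = fluorescence ratio B-score, a plate-corrected score, at least three library SD, with initial intensity B-score within 5 SD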
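Doses: Single concentration per compound, DMSO matched to controls | Test system: KCNQ1-transfected CHO-K1 cells | Timing: 90 min dye loading and 20 min compound exposure, both at room temperature | Measured by: Kinetic FluxOR thallium fluorescence, 10-s 1-Hz baseline, 110-s post-stimulus read | Medium: Assay buffer with matched DMSO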
hERG rescue: compounds protecting human hERG from proarrhythmic drug block | Q12809 | CHO-hERG, FluxOR thallium flux, dofetilide IC70 present | activation (rescue from dofetilide block), less the hit threshold, % at 10 µM | actives 0.51% (n = 310,000);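 active = activation above the mean of controls blocked by dofetilide plus 5 SD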;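 also: thallium influx through hERG after potassium depolarization seen as dye fluorescence rise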
Active calls of the source: *; i = inactive; x = not tested or not shown.

SMILES	KCNK9 inh	KCNK3 block	KCNQ1 block	Kir21 block	KCNQ1 pot	hERG rescue
COc1ccc(NC(=O)c2ccc3c(SCC(=O)O)c4c(nc3c2)CCCC4)c(OC)c1	i	i	i	0.98	i	-8
CN(C)CCCNc1cc(C(C)(C)C)nc2c(-c3ccccc3)cnn12	i	i	i	-4.8*	i	-30
CN(Cc1ccccc1)C(=O)CCS(=O)(=O)c1ccc2c(c1)NC(=O)CS2	i	i	i	-1.2	i	-7
O=C(OCC(=O)N1CCCc2ccccc21)c1cccc(S(=O)(=O)N2CCOCC2)c1	i	i	i	-0.58	i	-8
CCCCn1c(SCC(=O)Nc2cc(C)on2)nc2ccsc2c1=O	i	i	i	-0.36	i	-7
O=C(NC(=S)Nc1ccccc1)c1cc(-c2ccccc2)nc2ccccc12	i	i	i	1	33*	4
O=C(COc1ccc(Cl)cc1Cl)NC(=S)N1CCCc2ccccc21	i	i	i	0.04	i	13*
CCOn1c(=O)c(-c2cccs2)[n+]([O-])c2ccccc21	i	i	i	-1.9	i	-4
O=C1CC(c2ccccc2Cl)c2c(sc3c(=O)[nH]c(CCl)nc23)N1 (stereo unspecified)	i	x	i	0.04	i	-9
CC12CCC(=O)N1C(C(=O)Nc1nnc(SCc3ccc(F)cc3)s1)CS2 (stereo unspecified)	i	i	i	0.73	i	-6
CC1=CC(=O)N(c2ccc(C)cc2)C1c1ccc(Cl)cc1 (stereo unspecified)	i	i	i	-4.5*	i	-8
CC(NC(=O)c1ccncc1)C(C)(C)C (stereo unspecified)	i	i	i	0	41*	3
Cc1nnc(SCc2ccc(F)cc2)n1NC/C=C/c1ccccc1	i	i	i	-5.1*	i	-11
CCc1ccc(NC(=S)N(Cc2cccnc2)Cc2ccco2)cc1	i	i	i	-0.22	i	6.0*
NNC(=S)NC1CCCCCCCCCCC1	i	i	8*	-2	i	-18
CNC(=S)Nc1sc2c(c1C(=O)OC)CCC2	i	i	i	0.15	16*	11*
O=C(c1ccccc1O)N1N=C(c2ccccc2)CC1(O)C(F)(F)F (stereo unspecified)	i	i	6*	-0.68	i	-13
CCOC(=O)c1cc(C#N)c(Oc2cccc(C(F)(F)F)c2)nc1-c1ccccc1	i	i	6*	1	i	-13
O=C(c1ccco1)N1CCc2[nH]nc(-c3ccc(Cl)cc3)c2C1	i	i	i	3	i	-7
CC(C)C(C)NC(=O)COc1ccc(OCc2ccccc2)cc1 (stereo unspecified)	i	i	i	1.8	i	-11
O=C(Nc1cccc2c1[nH]c1ccccc12)C(F)(F)F	i	i	6*	2.6	i	-3
N#Cc1ccccc1OCC(=O)OCC(=O)c1ccc2c(c1)NC(=O)CO2	i	i	i	0.07	i	5.4*
CC(C)(C)OC(=O)NCCCC[C@H](NC(=O)c1nc[nH]c1C(=O)N1CCc2ccccc2C1)C(=O)OC(C)(C)C	i	i	i	0.29	i	-12
N#Cc1cc(-c2ccc(Cl)cc2)cn(Cc2c(Cl)cccc2Cl)c1=O	i	i	i	-0.15	i	-9
COc1cc(NC(=O)C2CC(=O)N(CCc3ccc(F)cc3)C2)cc(OC)c1OC (stereo unspecified)	i	i	i	-0.34	i	-4
SMILES	KCNK9 inh	KCNK3 block	KCNQ1 block	Kir21 block	KCNQ1 pot	hERG rescue
O=C(NC(=S)Nc1nc(-c2ccc(Br)cc2)cs1)c1ccco1	i	i	i	0.04	i	6.3*
CC1(C)CC(=O)c2c(nn(-c3ccccc3)c2-c2ccncc2)C1	i	i	i	-0.22	i	7.1*
C=CCNCCCOc1ccc(C(C)(C)c2ccccc2)cc1	i	i	i	-8.6*	i	-11
COc1ccc(CN(C)C(=O)/C=C/c2ccc(S(=O)(=O)N3CCCCCC3)cc2)cc1	x	i	x	x	x	x
C=CCn1c(=N)n(CC(=O)c2ccc(Br)cc2)c2ccccc21	i	i	i	0.45	i	-14
COC(=O)c1ccccc1NC(=O)CN1CCN(c2ccccn2)CC1	i	i	i	-0.76	i	-3
c1ccc(C(c2ccccc2)N2CCN(c3ccc4ccccc4n3)CC2)cc1	-7.8*	i	i	-1.3	i	-10
Cc1ccc(CN2CCC(C(=O)Nc3cccc(-c4cccc(F)c4)c3)CC2)o1	i	i	i	-5.1*	i	-17
CCc1ccccc1Nc1nc(N)nc(COC(=O)CCNS(=O)(=O)c2ccccc2)n1	-8.1*	i	i	-0.03	i	-17
Cc1cc(S(=O)(=O)/N=C(\N)c2ccc(C(N)=O)cc2)cc(C)c1F	i	i	i	-0.93	i	-9
CCCCn1c(-c2ccccc2)cnc1SCC(=O)NCCc1ccc(OC)c(OC)c1	i	i	i	-6.3*	i	-12
CC(C)c1ccccc1OCC(=O)Nc1ccc2[nH]ncc2c1	i	i	i	-2	i	-6
O=C(Nc1ccc(S(=O)(=O)Nc2ccnn2-c2ccccc2)cc1)C(F)(F)F	i	i	i	-0.37	i	-1
Cc1ccc2c(c1)N(CC(=O)N1CCCC1)C(=O)CO2	i	i	i	0.43	i	-2
COc1cc(/C=C2\SC(N)=NC2=O)ccc1OCC(=O)Nc1ccccc1C	x	i	x	x	x	x
Cc1ccc(NC(=O)CCSc2nnc(C)s2)cc1	i	i	i	0.85	i	-16
Cc1cccc2sc(NS(=O)(=O)c3ccccc3)nc12	i	i	6*	-2.5	i	-2
O=C(Oc1cccnc1)c1ccco1	i	i	i	0.2	i	3
CCN(CC)S(=O)(=O)c1cc(C(=O)Nc2cccnc2)ccc1Cl	i	i	i	-0.03	i	-13
CCOc1ccc2[nH]c(=O)c(CN(Cc3ccco3)C(CC)c3nnnn3Cc3ccccc3)cc2c1 (stereo unspecified)	i	i	8*	0.31	i	-8
